DAGLB inhibitor: diacylglycerol lipase beta (human) inhibition. 0.059% of 340,000 active. AID 504411. HEK293T DAGLB membrane lysate, EnzChek fluorogenic substrate. Q8NCG7. inhibition, % at 5.17 µM; in the data active = inhibition above about 34%;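 also: 0% = enzyme with vehicle and 100% = wells lacking enzyme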
MT1-MMP act inh: MT1-MMP (human) activation inhibition; P50281; HT1080 RFP-PRO-GFP cells, GFP/RFP ratio fluorescence, overnight; percent of plate control window, DMSO zero; GFP/RFP ratio change, % at 20 µM; 0.061% of 360,000 active; AID 651647;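 active = GFP/RFP ratio change of at least 30% with cell ATP level not reduced by more than half and red fluorescence within 50% of control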
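Compound: 20 µM single dose, 1% DMSO / System: HT1080 RFP-PRO-GFP cells / Controls: DMSO and RFP-L50D-GFP cell wells / Read-out basis: GFP/RFP fluorescence ratio / Schedule: overnight compound exposure at 37 °C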
VLA-4 inh: inhibition in a human VLA-4 binding assay; inhibition, % (about 7 µM as worked out from the volumes in the protocol); P13612; 0.2% of 330,000 active; VLA-4 expressing cells, ligand binding flow cytometry; AID 2557; in the data active = inhibition above about 50%
ABCB6 inh MLPCN: inhibitors of human ABC transporter ABCB6; Q9NP58; K562-ABCB6 porphyrin accumulation, flow cytometry, 1 h; stronger effect = lower value; fluorescence ratio to DMSO, % at 10 µM; 0.19% of 360,000 active;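 active = fluorescence ratio to DMSO below 75%, the collection mean minus 3 SD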;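 also: signal is porphyrin accumulated inside mitochondria; 100% equals median channel fluorescence of DMSO control wells; lower ratio means ABCB6 inhibition with less porphyrin fluorescence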
Target sequence (Q9NP58 whole entry, looked up): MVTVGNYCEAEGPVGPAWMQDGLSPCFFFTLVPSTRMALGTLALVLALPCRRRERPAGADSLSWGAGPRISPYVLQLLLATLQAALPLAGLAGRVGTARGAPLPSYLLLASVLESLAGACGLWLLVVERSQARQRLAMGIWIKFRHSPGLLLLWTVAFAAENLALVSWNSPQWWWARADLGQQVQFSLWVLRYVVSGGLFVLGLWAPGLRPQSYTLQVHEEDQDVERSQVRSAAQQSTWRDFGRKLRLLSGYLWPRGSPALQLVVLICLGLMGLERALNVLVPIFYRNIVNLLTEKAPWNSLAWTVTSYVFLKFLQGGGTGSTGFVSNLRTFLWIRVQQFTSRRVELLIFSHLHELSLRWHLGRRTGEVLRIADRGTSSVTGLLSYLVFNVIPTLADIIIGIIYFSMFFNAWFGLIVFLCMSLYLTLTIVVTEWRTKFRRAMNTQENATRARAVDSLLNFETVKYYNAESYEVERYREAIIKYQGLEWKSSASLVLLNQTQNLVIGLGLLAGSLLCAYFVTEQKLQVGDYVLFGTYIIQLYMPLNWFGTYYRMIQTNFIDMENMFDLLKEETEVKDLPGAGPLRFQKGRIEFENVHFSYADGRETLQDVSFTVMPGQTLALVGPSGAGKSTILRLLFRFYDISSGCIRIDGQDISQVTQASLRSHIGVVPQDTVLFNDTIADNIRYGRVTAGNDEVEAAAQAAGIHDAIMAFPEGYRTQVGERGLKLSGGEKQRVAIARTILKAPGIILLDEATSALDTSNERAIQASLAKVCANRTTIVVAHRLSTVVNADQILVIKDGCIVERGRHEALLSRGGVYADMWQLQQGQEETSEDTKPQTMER
FGF22 binding: FGF22 (human) thermal shift binding; Q9HCT0; recombinant FGF22 thermal shift, SYPRO orange fluorescence; percent of sucrose octasulfate shift, DMSO zero; activity (Tm shift, normalised), % at 9.99 µM; 1.5% of 340,000 active;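 active = mean Tm shift, scaled 0 neutral to 100 positive control, at about 1.3% or above, every replicate too, limit read from the data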
Exocytosis inh: blocks lytic granule exocytosis. inhibition, % at 10 µM. 0.66% of 360,000 active. TALL-104 LAMP-1 surface exposure, flow cytometry; cells stimulated with thapsigargin and PMA. AID 651702;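 active = inhibition above about 55%, limit read from the data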
Exocytosis CP01: blocks lytic granule exocytosis | shares compounds with Exocytosis inh | TALL-104 cells, LAMP-1 externalization, flow cytometry; stimulated with PMA plus thapsigargin | inhibition, % at 10 µM | 11% of 1,500 active | AID 651954; in the data active = inhibition above about 60%;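 also: 0% = stimulated vehicle wells and 100% = unstimulated wells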
* = called active by the depositor; . = not tested or not shown. This is a sample that favours compounds with a hit; in the whole collection about 2% have one here.

SMILES | DAGLB inhibitor | MT1-MMP act inh | VLA-4 inh | ABCB6 inh MLPCN | FGF22 binding | Exocytosis inh | Exocytosis CP01
CCOC(=O)c1c(C)oc2c1c(C(c1cccnc1)N1CCOCC1)c(O)c1ccccc12 (stereo not given) | -0.2 | -4.4 | 2.9 | 105.0 | . | 97.9* | 82.9*
CCOC(=O)C1=C(CCc2ccccc2)NC(=O)NC1c1cccc([N+](=O)[O-])c1 (stereo not given) | 2.2 | 9.4 | 5.8 | 95.0 | -0.1 | 94.2* | -13.9
CC(C)NC(=O)N(C)C[C@@H]1OCCCC[C@@H](C)Oc2ccc(NC(=O)Nc3ccccc3)cc2C(=O)N([C@@H](C)CO)C[C@H]1C | . | . | . | . | -0.2 | . | .
COc1ccc(S(=O)(=O)N(C)C[C@@H]2Oc3ccc(NC(=O)Cc4ccccc4)cc3C(=O)N([C@@H](C)CO)C[C@@H]2C)cc1 | . | . | . | . | -0.2 | . | .
COc1ccc(S(=O)(=O)N(C(=O)c2ccco2)c2cc3sc(=O)oc3c3ccccc23)cc1 | -0.5 | 4.3 | 13.6 | 97.0 | 0.3 | 82.8* | -13.1
C[C@@H]1CCCCO[C@H](CN(C)Cc2ccc(C(=O)O)cc2)[C@H](C)CN([C@H](C)CO)C(=O)c2cc(NS(=O)(=O)c3ccc(Cl)cc3)ccc2O1 | . | . | . | . | -0.1 | . | .
Cc1nc(NC(=O)C2CC2)sc1C(=O)Nc1ccccc1 | -1.1 | 0.1 | 9.1 | 94.0 | 0.0 | -2.1 | .
COCCNC(=O)C[C@H]1C[C@@H]2c3cc(NC(=O)Nc4ccccc4)ccc3O[C@@H]2[C@H](CO)O1 | . | . | . | . | -0.3 | . | .
COc1cccc(C(=O)NNC(=O)c2cccc3ccccc23)c1 | -0.3 | -1.3 | . | 95.0 | -0.4 | -1.1 | .
CCc1nc2ccc(C(=O)Nc3cc(-c4ccccc4)ccc3OC)cn2c1N(CCN(C)C)CC1CC1 | . | -10.6 | . | 95.0 | -0.2 | 59.5* | 48.9
CCN(Cc1ccccc1)CC(O)COC(c1ccc(OC)cc1)c1ccc(OC)cc1 (stereo not given) | 0.4 | -1.0 | -7.1 | 110.0 | -0.1 | 65.5* | -11.3
Cc1cnc(NC(=O)CCCSc2nc3ccccc3s2)s1 | 0.3 | 1.5 | 4.3 | 96.0 | . | 3.0 | .
CCOC(=O)Cc1csc(-n2sc3ccccc3c2=O)n1 | 2.5 | -2.8 | 1.9 | 103.0 | 0.1 | 78.4* | 36.0
Cn1ccnc1SCC(=O)c1ccc(F)cc1 | . | 2.8 | 4.6 | 92.0 | -0.1 | 9.3 | .
Cc1ccc(SC[C@H](c2ccccc2)N2CCN(CCc3ccccc3)CCC2=O)cc1 | -8.8 | -1.3 | -11.2 | 94.0 | 0.2 | 59.0* | -11.3
Cc1ccc(-c2nnn(CC(=O)N(Cc3ccco3)C(C(=O)NC3CCCC3)c3cccs3)n2)o1 (stereo not given) | 3.6 | -9.2 | -9.7 | 96.0 | . | 65.9* | -4.5
CSc1ccccc1NC(=O)CN(C)C(=O)CCc1c[nH]c2ccccc12 | -0.2 | 5.2 | 11.3 | 104.0 | 0.5 | 62.5* | -14.8
CCOC(=O)c1nnc(-c2ccc(C)cc2)nc1Oc1ccccc1Cl | -4.3 | 0.1 | 2.9 | 103.0 | . | 67.3* | 8.1
OCCNC(=S)Nc1cc(Cl)cc(Cl)c1 | -1.9 | -9.3 | 0.4 | 98.0 | 0.1 | -15.7 | .
C[C@H]1CCCCO[C@@H](CN(C)Cc2ccc3c(c2)OCO3)[C@@H](C)CN([C@@H](C)CO)C(=O)c2cc(NC(=O)Nc3ccc4c(c3)OCO4)ccc2O1 | . | . | . | . | -0.3 | . | .
O=C(/C=C/c1ccccc1)C1=C(O)C(=O)N(CCO)C1c1cccc([N+](=O)[O-])c1 (stereo not given) | . | 1.6 | -12.8 | 101.0 | -0.2 | 0.7 | .
Cc1ccc(S(=O)(=O)N(C)C[C@@H]2Oc3cc(C#Cc4ccccc4)ccc3S(=O)(=O)N([C@@H](C)CO)C[C@H]2C)cc1 | . | . | . | . | 0.2 | . | .
CCOC(=O)c1c(NC(=O)c2ccn(CC)n2)sc2c1CCC2 | -9.3 | -0.7 | -0.5 | 103.0 | 41.4 | 79.6* | -3.3
C#Cc1ccc([C@@H]2C=C(C(=O)N3CCCCCCC3)O[C@H](OCCCCO)C2)cc1 | . | . | . | . | 0.2 | . | .
C=CCNc1nc(NCc2ccc(N(C)C)cc2)c2sc(-c3ccccc3)cc2n1 | . | 0.5 | . | 99.0 | -0.2 | 74.8* | 92.6*
SMILES | DAGLB inhibitor | MT1-MMP act inh | VLA-4 inh | ABCB6 inh MLPCN | FGF22 binding | Exocytosis inh | Exocytosis CP01
C[C@@H]1CN([C@@H](C)CO)S(=O)(=O)c2ccc(-c3cccnc3)cc2O[C@@H]1CN(C)C(=O)c1cccc(F)c1 | . | . | . | . | -0.1 | . | .
Nc1nc(-c2ccc3c(c2)NC(=O)CO3)cs1 | 1.9 | 1.2 | 3.6 | 97.0 | . | -0.4 | .
Cc1ccc(NC(=O)CSc2nnc(-c3ccoc3C)n2CCCN(C)C)cc1Cl | 1.0 | 2.7 | 8.6 | 99.0 | -0.2 | 62.6* | -4.8
O=C1OC(c2ccccc2)(c2cc(Br)ccc2O)c2ccccc21 (stereo not given) | 0.1 | 3.5 | . | 89.0 | 0.0 | 102.6* | 98.7*
CNC[C@@H]1Oc2ncc(C#CC3(O)CCCC3)cc2C(=O)N([C@@H](C)CO)C[C@@H]1C | . | . | . | . | 0.0 | . | .
CC(NC(=S)Nc1ccc(F)cc1)c1ccccc1 (stereo not given) | -1.0 | 2.9 | 6.6 | 100.0 | . | 73.8* | -4.7
C[C@@H]1CN([C@@H](C)CO)C(=O)c2cc(NC(=O)C3CCCCC3)ccc2O[C@@H](C)CCCCO[C@@H]1CN(C)C(=O)c1ccncc1 | . | . | . | . | 1.2 | . | .
Cc1ccc(CS(=O)(=O)CCC(=O)NCCc2ccccc2)cc1 | 0.1 | 0.8 | -0.7 | 95.0 | -0.1 | -9.2 | .
NS(=O)(=O)c1ccc(NC(=O)COC(=O)CCC2CCCC2)cc1 | -2.4 | 2.2 | 7.2 | 106.0 | 0.1 | -3.8 | .
COc1ccc(C(=O)Nc2ccc(Cl)cc2C(=O)NCc2ccco2)cc1OC | -4.6 | 3.5 | 11.1 | 103.0 | . | 60.0* | 44.3
NNC(=O)c1ccc(NS(=O)(=O)c2ccc(Br)cc2)cc1 | . | . | 0.1 | . | 0.0 | . | .
Cc1ccc2cccc(NC(=O)c3ccc(Br)o3)c2n1 | -15.8 | -20.5 | 3.7 | 97.0 | . | 89.1* | -4.2
CC(NC(=O)C1CCN(S(=O)(=O)c2ccc(Br)s2)CC1)c1ccccc1 (stereo not given) | -0.6 | -5.5 | 1.9 | 102.0 | -0.1 | 66.2* | -11.4
O=C(c1ccco1)N1CCN(c2nc3ccccc3n3nnnc23)CC1 | -2.1 | -6.8 | -2.2 | 194.0 | . | 56.5* | -3.9
COc1ccc(NC(=O)c2ccccc2OCc2ccc(F)cc2)c(OC)c1 | -4.0 | -8.1 | 0.7 | 99.0 | -0.1 | 84.6* | -11.1

Source: PubChem BioAssay
